# Source: PubChem BioAssay
# DAGLB inh = DAGLB lipase inhibitors, primary screen, biochemical, fluorescence, HTS. actives 0.059% (n = 340,000). HEK293T DAGLB membrane lysate, EnzChek fluorogenic substrate. inhibition, % at 5.17 µM. Diacylglycerol lipase-beta (Homo sapiens), Q8NCG7; in the data active means inhibition above about 34%;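 further: 0% = enzyme with vehicle and 100% = wells lacking enzyme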
# NRP1-CendR mod = modulators of CendR peptide binding to NRP-1, primary screen, biochemical, fluorescence polarization, uHTS; Neuropilin-1 (Homo sapiens), O14786; actives 0.85% (n = 360,000); FAM-RPARPAR peptide binding to NRP-1; inhibition, % at 25 µM; AID 602438, 2012;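 active means inhibition or corrected inhibition above about 18%, plus a signal ratio from 0.5 to 1.5, limit read from the data, passing the limit was not always enough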
# MIN6 prolif = inducers of MIN6 beta-cell proliferation, primary screen, ATP luminescence, uHTS; MIN6 cells proliferation, ATPlite luminescence, 48 h; cells starved in 0.2% serum; 100% = growth in 10% serum; proliferation, % at 10 µM; actives 0.29% (n = 330,000); AID 2380, 2010;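 active means compounds whose signal lies at least 3.5 SD above the mean of all wells on their plate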;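 further: 0% = DMSO-treated cells in low-serum medium and 100% = 10% serum control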
# MT1-MMP act inh = blockers of MT1-MMP proenzyme processing, primary screen, HT1080 RFP-PRO-GFP cells, GFP/RFP fluorescence | Matrix metalloproteinase-14 (Homo sapiens), P50281 | GFP/RFP ratio fluorescence, overnight; percent of plate control window, DMSO zero | GFP/RFP ratio change, % at 20 µM | actives 0.061% (n = 360,000);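 active means GFP/RFP ratio change of at least 30% with cell ATP level not reduced by more than half and red fluorescence within 50% of control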
#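 Assay system: RFP-PRO-GFP reporter HT1080 cells; read-out basis: GFP/RFP fluorescence ratio; benchmarks: DMSO wells and RFP-L50D-GFP cells; doses: 20 µM single dose, 1% DMSO; schedule: overnight cell settling, then overnight compound exposure, 37 °C, 5% CO2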
# Myeloid diff 2 = induction of myeloid progenitor differentiation, primary screen, cell-based, flow cytometry, MLPCN library; ER-HoxA9 myeloid progenitors, lysozyme-GFP differentiation; calls only at 10 µM; actives 1% (n = 360,000); AID 624256, 2012;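 active means normalized GFP-positive differentiation at or above the plate's own cutoff, the solvent-only control mean plus 3 SD; inconclusive means no clear call, values can overlap the other calls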;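 further: cells exposed to compound for four days before flow analysis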
# SENP1 inh = human SENP1 catalytic domain inhibitors, primary screen, biochemical, FRET, uHTS; Sentrin-specific protease 1 (Homo sapiens), Q9P0U3; recombinant SENP1 catalytic domain, CyPet-SUMO1-YPet FRET cleavage; inhibition, % at 10 µM; actives 0.21% (n = 360,000); AID 624204, 2012;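 active means inhibition at least 30% at 10 µM, raw YFP signal under a set limit, fluorescence ratio 0.5 to 1.5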;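 further: 0% = enzyme with DMSO and 100% = no enzyme wells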
#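 Compound: 10 µM single point, 0.5% DMSO; Test system: hSENP1 catalytic domain, recombinant; Timing: 50 min reaction at room temperature; Technique: FRET, CFP and YFP emission; Control set: no-enzyme wells low, DMSO-plus-enzyme wells high control.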
# * marks the source's active call; other numbers are inactive results; i = inactive; ? = inconclusive; . = no result shown; + = active, no number. Most compounds without a hit are left out; they make up all but 2.4% or so of the library.
SMILES,DAGLB inh,NRP1-CendR mod,MIN6 prolif,MT1-MMP act inh,Myeloid diff 2,SENP1 inh
COc1ccc2c(C)cc(N3CCOCC3)nc2c1,-2,-1,2,-5,i,1
CN(C)S(=O)(=O)n1cc(/C=C(\NC(=O)c2ccccc2F)C(=O)NCCCn2ccnc2)c2ccccc21,0,6,-1,1,i,0
O=C(Cn1ccc(NC(=O)OCc2ccccc2)nc1=O)NCCN1CCOCC1,1,38*,5,1,i,1
Cc1ccc(C)c(S(=O)(=O)NCc2ccc(C(=O)N3CCC(Cc4ccccc4)CC3)cc2)c1,-2,45*,-6,26,+,4
O=C(COC(=O)C1CC1)NCCc1ccccc1,0,6,2,-4,i,-2
COC(=O)C1=C(C)N(c2cccc(C)c2)C(=O)/C1=C\c1cccs1,-6,28*,-2,-8,i,2
O=C(Nc1ncccc1O)c1cccc(S(=O)(=O)N2CCN(c3ccc(F)cc3)CC2)c1,4,-8,-3,-7,i,0
Cc1n[nH]c(C)c1N1C(=O)c2cccc3cc(Br)cc(c23)C1=O,-4,12,4,3,i,2
Cc1csc(NC(C)c2nc3cc(C(F)(F)F)ccc3n2CCCO)n1 (stereo unspecified),0,35*,-3,2,i,1
CCN(CC(=O)Nc1ccccc1-c1ccccc1)Cc1nc2ccccc2c(=O)[nH]1,-1,-7,-2,-14,+,-6
CCOC(=O)C1=C(C)NC2=C(C(=O)c3ccccc32)C1c1cccnc1 (stereo unspecified),2,40*,0,-2,i,1
O=S1(=O)CCC(NC(=S)N2CCCCC2)C1 (stereo unspecified),0,6,0,-11,i,0
O=c1oc2cc(O)ccc2cc1-c1nc2c(s1)CCc1ccccc1-2,-219,132,.,-118,+,-24
Cc1cc(C(=O)N2CCCC(C)(C(=O)NS(=O)(=O)C3CC3)C2)n(C(C)(C)C)n1 (stereo unspecified),.,15,.,-3,i,2
CC1CCCC(C)N1C(=O)COC(=O)c1ccc(F)c(S(=O)(=O)N2CCOCC2)c1 (stereo unspecified),0,23*,1,-2,i,2
CSc1nnc2c(n1)OC1(Nc3ccccc3-2)C(=O)Nc2ccccc21 (stereo unspecified),-2,1,-1,-3,i,3
COC(=O)c1ccccc1S(=O)(=O)N1CCC(C(=O)OCc2ccc([N+](=O)[O-])cc2)CC1,0,25*,1,0,i,1
C[C@H]1CN([C@@H](C)CO)C(=O)c2cc(NC(=O)Nc3cccc4ccccc34)ccc2O[C@@H]1CN(C)Cc1ccc(-c2ccccc2)cc1,1,25*,-6,8,i,-3
CC1CN(S(=O)(=O)c2csc(C(=O)Nc3ccccc3)c2)CC(C)O1 (stereo unspecified),-1,2,1,-5,i,1
NS(=O)(=O)c1ccc(NC2=CC(=O)C(=O)c3ccccc32)cc1,4,31*,-4,10,i,2
CCn1cc([N+](=O)[O-])c(C(=O)N2CCCC2)n1,-2,-2,.,1,+,-1
Cc1c2ccccc2nc2c(F)c(NC(C)C)c(F)c(F)c12,6,121,.,-50,+,-25
CC1CCN(C(=O)c2[nH]cnc2C(=O)NC2CCN(C(=O)OC(C)(C)C)CC2)CC1,-3,29*,3,0,i,1
C[C@@H](NC(=O)c1nc[nH]c1C(=O)N[C@@H](Cc1ccccc1)C(=O)OCc1ccccc1)c1ccccc1,2,12,-9,3,i,2
C=C[C@@H]1c2ccccc2N(S(=O)(=O)c2ccc(C)cc2)[C@H](c2ccc(OC(C)=O)cc2)C1(C#N)C#N,-5,6,-7,-9,i,1
SMILES,DAGLB inh,NRP1-CendR mod,MIN6 prolif,MT1-MMP act inh,Myeloid diff 2,SENP1 inh
O=C1NC[C@H](CCCCN2CCN(CC3CCCCC3)C(=O)C2=O)N(CCC2CCCCC2)C1=O,.,13,.,2,i,1
O=c1[nH]c(=O)n2ncnc2[nH]1,-1,-4,.,-6,i,1
COc1cc2c(cc1OC)C(c1ccccc1[N+](=O)[O-])=NCC2,.,9,.,5,i,-1
O=C(Nc1nc2c(s1)CN(Cc1ccccc1)CC2)c1cccc(S(=O)(=O)N2CCc3ccccc32)c1,-14,61,-4,-18,+,-18
Cc1cccc(NC(=O)Cn2c(=O)n(CCc3c[nH]c4ccccc34)c(=O)c3cccnc32)c1,.,.,-3,.,.,.
O=C(Cn1ncc2c([nH]c3ccccc32)c1=O)Nc1ccc(CN2CCCCC2)cc1,-1,-6,-7,-6,+,-1
O=C(NCCC1=CCCCC1)C1CCC(=O)N(Cc2ccc(Cl)cc2)C1 (stereo unspecified),4,6,0,0,+,0
CCCc1sc(N)nc1-c1ccc(C)cc1,0,17*,-4,-4,i,-1
COc1ccc(CN(C)C(=O)Cn2cnc3c(OCc4ccccc4)ncnc32)cc1OC,-2,-7,-3,1,i,0
C=C1CCN([C@H](C(=O)O)C(C)C)S(=O)(=O)c2ccccc21,-2,36*,-4,-2,i,5
Cc1ccc(Cn2c(SCC(=O)Nc3cc(C)on3)nc3ccccc3c2=O)cc1,-2,28*,-3,2,i,0
Cc1ccc2ccc(S(=O)(=O)NCc3ccco3)cc2c1,0,-4,0,-2,i,-3
Cc1ccc(NC(=O)C(C)N2C(=O)c3ccccc3C2=O)cc1 (stereo unspecified),0,27*,-2,5,i,-1
Cc1ccc(S(=O)(=O)NC(CN2CCOCC2)=NCCNS(=O)(=O)c2ccccc2)cc1,0,36*,-3,0,i,1
COc1cc2c(c(OC)c1OC)C(=O)C(=Cc1ccccc1)O2,-8,26*,.,7,i,3
CCC(C)[C@H]1CNCCN1CCc1cccc2ccccc12 (stereo partly specified),-1,-5,-3,6,i,-1
Cc1nc(N)c(C#N)c(-c2cccnc2)c1-c1ccccc1,-1,1,0,-9,i,-1
